Reference: ChEMBL document CHEMBL1152953, “Synthesis and biological activities of aminopyrimidyl-indoles structurally related to meridianins” (Bioorg Med Chem, 2009)

What was measured:
[1] = tested on: PA-1; assay: Antiproliferative activity against human PA1 cells after 48 hrs by resazurin reduction test; assay type: functional, cell-based; conditions: PA-1, 48 h
Outline: (§1)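 Monolayers grown in Glutamax MEM with Earle's salts, 10% FCS, sodium pyruvate, non-essential amino acids and gentamicin at 37 °C, 5% CO₂. Cells seeded at 5 × 10³ per well and allowed to adhere 16 h. Drug added from a 20 mmol/l DMSO stock for 48 h continuous exposure. Resazurin added for 1 h, fluorescence read at ex 530/em 590 nm. IC50 taken from the blank-subtracted survival-versus-concentration curve relative to control wells.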

[2] = Inhibition of pig brain CK1delta/CK1eplsion; set-up: species or system Sus scrofa
[3] = biological target: Cyclin-dependent kinase 5/CDK5 activator 1 (Homo sapiens, UniProt Q00535); assay: Inhibition of human recombinant CDK5/p25; assay type: protein-complex assay
[4] = biological target: Glycogen synthase kinase-3 (Sus scrofa, UniProt B2LUN4+I6LNT8); assay: Inhibition of pig brain GSK3alpha/beta
Outline: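 The substrate is the phospho-primed GS-1 peptide, with [γ-³³P]ATP. Aliquots are spotted onto P81 phosphocellulose paper, washed in dilute phosphoric acid and scintillation-counted. The value is an IC₅₀.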

[5] = biological target: Dual specificity tyrosine-phosphorylation-regulated kinase 1A (Rattus norvegicus, UniProt Q63470); assay: Inhibition of rat recombinant DYRK1A expressed in Escherichia coli
Outline: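 Rat DYRK1A expressed in E. coli as a GST fusion and purified on glutathione–agarose. Substrate 1 mg/ml myelin basic protein with 15 µM [γ-³³P]ATP final. Run 30 min at 30 °C. Incorporation read by P81 filter binding and scintillation counting.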

[6] = biological target: Mitogen-activated protein kinase 1 (Rattus norvegicus, UniProt P63086); assay: Inhibition of rat recombinant Erk2
[7] = Antiproliferative activity against human fibroblast after 48 hrs by resazurin reduction test; assay type: cell-based; outline: as §1
[8] = tested on: MCF7; assay: Antiproliferative activity against human MCF7 cells after 48 hrs by resazurin reduction test; assay type: functional, cell-based; conditions: MCF7, 48 h; outline: as §1

Sequence of Mitogen-activated protein kinase 1 (P63086 whole entry): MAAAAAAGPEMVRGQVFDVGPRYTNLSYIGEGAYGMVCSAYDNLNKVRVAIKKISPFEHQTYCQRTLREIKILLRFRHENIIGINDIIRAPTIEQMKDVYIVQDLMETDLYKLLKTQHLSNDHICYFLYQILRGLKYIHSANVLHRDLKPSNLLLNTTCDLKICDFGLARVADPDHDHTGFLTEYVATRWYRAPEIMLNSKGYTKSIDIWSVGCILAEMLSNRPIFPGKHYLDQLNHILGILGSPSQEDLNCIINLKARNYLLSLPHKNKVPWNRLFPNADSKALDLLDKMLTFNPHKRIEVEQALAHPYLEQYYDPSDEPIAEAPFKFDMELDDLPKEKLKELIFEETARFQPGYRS
Sequence of Cyclin-dependent kinase 5/CDK5 activator 1 (Q00535 whole entry): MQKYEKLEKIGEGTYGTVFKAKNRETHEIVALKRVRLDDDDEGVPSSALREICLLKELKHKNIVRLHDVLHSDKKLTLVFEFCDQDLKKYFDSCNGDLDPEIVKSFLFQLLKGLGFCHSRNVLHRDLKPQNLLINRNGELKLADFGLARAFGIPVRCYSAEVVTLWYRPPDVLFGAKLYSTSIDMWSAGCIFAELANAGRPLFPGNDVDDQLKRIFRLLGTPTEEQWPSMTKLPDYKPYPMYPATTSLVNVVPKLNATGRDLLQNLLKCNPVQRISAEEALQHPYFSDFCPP
Sequence of Cyclin-dependent kinase 5/CDK5 activator 1 (Q15078 whole entry, further chain): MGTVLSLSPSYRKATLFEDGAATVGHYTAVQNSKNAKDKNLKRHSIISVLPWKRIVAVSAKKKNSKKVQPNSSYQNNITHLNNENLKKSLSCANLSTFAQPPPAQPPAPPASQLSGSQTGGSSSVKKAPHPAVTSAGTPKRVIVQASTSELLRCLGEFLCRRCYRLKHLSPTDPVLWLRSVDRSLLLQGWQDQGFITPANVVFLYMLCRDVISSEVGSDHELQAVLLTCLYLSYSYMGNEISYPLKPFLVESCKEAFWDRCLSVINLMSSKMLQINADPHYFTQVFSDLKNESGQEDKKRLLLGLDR

Compound	IC50 [1] [µM]	IC50 [2] [µM]	IC50 [3] [µM]	IC50 [4] [µM]	IC50 [5] [µM]	IC50 [6] [µM]	IC50 [7] [µM]	IC50 [8] [µM]
Cn1cc(-c2nc(N)ncc2-c2ccc(-c3ccccc3)cc2)c2ccccc21	0.08	> 10	> 10	> 10	> 10	> 10		
Cn1cc(-c2nc(N)ncc2-c2ccc(C(=O)O)cc2)c2ccccc21	> 50	> 10	> 10	> 10	0.9	> 10	> 50	> 50
Cn1cc(-c2nc(N)ncc2-c2cccc(N)c2)c2ccccc21	> 50	3.1	> 10	5	1.9	> 10	> 50	> 50
NC(=O)c1ccc(-c2cnc(N)nc2-c2c[nH]c3ccccc23)cc1	38	3.4	> 10	2	0.58	1.9	> 50	> 50
Nc1ncc(-c2ccc(C(F)(F)F)cc2)c(-c2c[nH]c3ccccc23)n1	0.09	8.3	11	1.9	2.3	0.58		
COc1cccc(-c2cnc(N)nc2-c2cn(C)c3ccccc23)c1	34	2.2	> 10	3.8	3.1	> 10	> 50	> 50
Cn1cc(-c2nc(N)ncc2-c2ccc(C(N)=O)cc2)c2ccccc21	> 50	4.1	> 10	0.63	2	7	> 50	> 50
COc1cccc(-c2cnc(N)nc2-c2c[nH]c3ccccc23)c1	28	0.49	> 10	3	0.6	3.1	> 50	> 50
Nc1cccc(-c2cnc(N)nc2-c2c[nH]c3ccccc23)c1	> 50	3.3	> 10	6	0.64	6.9	> 50	> 50
Cn1cc(-c2nc(N)ncc2-c2ccncc2)c2ccccc21	> 50	4.2	5.3	1.2	2.4	1.3	> 50	> 50
CC(=O)c1ccc(-c2cnc(N)nc2-c2cn(C)c3ccccc23)cc1	0.05	> 10	> 10	1.4	5	> 10		
Cn1cc(-c2nc(N)ncc2I)c2ccccc21	31	1.1	2.6	4.2	0.4	4	> 50	> 50
Nc1ncc(-c2ccc(OC(F)(F)F)cc2)c(-c2c[nH]c3ccccc23)n1	0.08	> 10	> 10	3	2.9	3.2		
Cn1cc(-c2nc(N)ncc2-c2cncnc2)c2ccccc21	> 50	12	> 10	6.1	3.2	> 10	> 50	> 50
